Legend:
[1] = Stability of ML-970 in mouse plasma; type: in vitro ADME; conditions: for compound remaining intact: 4°C
Summary of the method: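 Mouse plasma was spiked with 1 or 10 μM test compound. Samples were held at 37°C in a water bath (sampled at 5, 10, 20, 30 and 60 min and at 2, 4 and 8 h), at 4°C (0.5–24 h) or at −80°C (1, 2 and 4 weeks). Each sample was extracted and measured by HPLC-UV at 308 nm. Remaining amount was expressed as % of the starting concentration versus time.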

mouse plasma proteins = test: Binding to mouse plasma proteins; type: in vitro ADME; conditions: 37°C 1 h
Summary of the method: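 Test compound added to mouse plasma at 0.1, 1.0 and 10 μM and held at 37°C for 1 h; methanol replaced plasma in controls. Samples were centrifuged through 30 kDa ultrafiltration units at 2,000×g until dry. Filtrate (free, F) and unfiltered solution (total, T) were each measured in triplicate by HPLC-UV at 308 nm. Filter-bound amount (X) was included: % bound = [(T–F–X)/T] × 100.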

[2] = S9 metabolism, mouse hepatic S9 fractions; type: in vitro ADME; conditions: mouse S9 1 mg/ml, 10 μM, within an hour of incubation, 37°C
[3] = S9 metabolism, rat hepatic S9 fractions; type: in vitro ADME; conditions: rat S9 1 mg/ml, 10 μM, within an hour of incubation, 37°C
[4] = S9 metabolism, human hepatic S9 fractions; type: in vitro ADME; conditions: human S9 1 mg/ml, 10 μM, within an hour of incubation, 37°C
[5] = Pharmacokinetic studies in nude mice; type: in vivo, female athymic nude mice; conditions: for intact compound in plasma / time to highest plasma concentration: solution formulation
Summary of the method: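 Female athymic nude mice (~25 g) received a solution formulation (PEG400/EtOH/Tween 80/D5W) at 20 mg/kg i.v., 50 mg/kg i.p. or 100 mg/kg p.o. Others received a suspension (0.05% Tween 80/saline) at 15 mg/kg i.p. or 100 mg/kg p.o. Heparinized retro-orbital blood was taken from 5 min to 24 h (i.v.) or 10 min to 48 h, with ≥3 samples per time point. Plasma was extracted with acetonitrile and measured by HPLC-UV.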

[6] = Pharmacokinetic and tissue distribution studies in CD-1 mice; type: in vivo, female CD-1 mice
[7] = Urinary and fecal excretion after i.v. injection; type: in vivo, mice; conditions: i.v. injection 20 mg/kg, first 48 h, parent compound
Summary of the method: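 Female nude mice dosed i.v. (20 mg/kg, solution formulation) were housed in metabolic cages, and urine and feces were collected for up to 48 h. Containers and cages were rinsed twice with 0.9% saline. Urine and each wash were extracted directly, analysed separately and summed. Feces were homogenized in PBS (5 ml/g), extracted with acetonitrile and measured by HPLC. Results were expressed as % of dose.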

[8] = Urinary and fecal excretion, higher dose in CD-1 mice; type: in vivo; conditions: 40 mg/kg i.v.
[9] = Preliminary pharmacokinetics; type: in vivo, female Sprague-Dawley rats; conditions: rats, oral 2.5 vs 5 mg/kg; exception intestine
Summary of the method: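 Female Sprague-Dawley rats received oral doses of 2.5 or 5 mg/kg in (PEG400/EtOH/Tween 80 = 6:3:1)/D5W = 1:2, either as a single dose or once daily for 5 days. Plasma was sampled at 1, 6 and 12 h. Lungs, liver, kidneys, small intestine and small-intestine contents were collected at 12 h on days 1 and 5. Tissues were homogenized in PBS, extracted with acetonitrile and analysed by HPLC.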

NCI60 = conditions: read-out: average GI50; NCI60 screening, cytotoxic activity; cited from earlier work
six different cell lines = conditions: cited from earlier work
[10] = tested on: xenograft models of glioma (SF295), lung (H522), breast (MDA-MB-435), ovarian (OVCAR-3) cancers; conditions: SF295, H522, MDA-MB-435, OVCAR-3 xenografts; cited from earlier work
[11] = tested on: MDA-MB-435 breast cancer xenograft; conditions: oral doses 70-280 mg/kg and i.v. dose 10 mg/kg; cited from earlier work
[12] = in vitro assays and xenograft studies; cited from earlier work
[13] = nude mice, 0.05% Tween 80/Saline, i.p., 15 mg/kg, plasma
[14] = nude mice, 0.05% Tween 80/Saline, p.o., 100 mg/kg, plasma
[15] = nude mice, PEG400/EtOH/Tween 80/D5W, i.p., 50 mg/kg, plasma
[16] = nude mice, PEG400/EtOH/Tween 80/D5W, i.v., 20 mg/kg, plasma
[17] = nude mice, PEG400/EtOH/Tween 80/D5W, p.o., 100 mg/kg, plasma
[18] = CD-1 mice, PEG400/EtOH/Tween 80/D5W, i.v., 2.5 mg/kg, plasma
[19] = CD-1 mice, PEG400/EtOH/Tween 80/D5W, p.o., 2.5 mg/kg, plasma
[20] = CD-1 mice, PEG400/EtOH/Tween 80/D5W, p.o., 5 mg/kg, plasma

COc1cc2cc(C(=O)Nc3cc(N)c4ccccc4c3CCCl)[nH]c2c(OC)c1OC [ML-970]
compound remaining intact ([1]; 24-h storage (summary)): approximately 90%
compound remaining intact ([1]; 24 h, 1 μM): 88.6%
compound remaining intact ([1]; 24 h, 10 μM): 92.4%
compound remaining ([1]; 37°C, 8-h incubation, both 1 and 10 μM (summary)): approximately 70%
compound remaining ([1]; 37°C, 8 h, 1 μM): 70.9%
compound remaining ([1]; 37°C, 8 h, 10 μM): 70.2%
compound remaining ([1]; −80°C, 4 weeks, 1 μM): 87.5%
compound remaining ([1]; −80°C, 4 weeks, 10 μM): 89.8%
degradation on storage ([1]; −80°C, a week of storage): no significant degradation
binding to plasma proteins (mouse plasma proteins; 0.1 μM): 87.57%
binding to plasma proteins (mouse plasma proteins; 1.0 μM): 89.31%
binding to plasma proteins (mouse plasma proteins; 10.0 μM): 90.89%
loss of parent compound with S9 enzymes [2]: no significant loss of the parent compound
loss of parent compound with S9 enzymes [3]: no significant loss of the parent compound
loss of parent compound with S9 enzymes [4]: no significant loss of the parent compound
toxicity observed in pharmacokinetic studies ([5]; doses from 10 to 100 mg/kg, soluble and suspension formulations): did not observe any toxicity
AUC0~∞ [5, 13]: 5350 ng·h/mL
CL or CL/F [5, 13]: 2.67 mL/g/h
Cmax [5, 13]: 1160 ng/mL
MRT [5, 13]: 6.21 h
T1/2 [5, 13]: 6.14 h
Tmax [5, 13]: 1 h
AUC0~∞ [5, 14]: 11520 ng·h/mL
CL or CL/F [5, 14]: 8.07 mL/g/h
Cmax [5, 14]: 1520 ng/mL
MRT [5, 14]: 8.1 h
T1/2 [5, 14]: 6.73 h
Tmax [5, 14]: 1 h
intact compound in plasma ([5]; nude mice, 8 h after i.v. 20 mg/kg): still detectable
intact compound in plasma ([5]; nude mice, 24 h after i.p. 50 mg/kg): could still be detected
intact compound in plasma ([5]; nude mice, 24 h after p.o. 100 mg/kg): could still be detected
AUC0~∞ [5, 15]: 42110 ng·h/mL
CL or CL/F [5, 15]: 1.19 mL/g/h
Cmax [5, 15]: 20390 ng/mL
MRT [5, 15]: 2.5 h
T1/2 [5, 15]: 4.58 h
Tmax [5, 15]: 0.17 h
AUC0~∞ [5, 16]: 14890 ng·h/mL
CL or CL/F [5, 16]: 1.35 mL/g/h
Cmax [5, 16]: 22350 ng/mL
MRT [5, 16]: 0.87 h
T1/2 [5, 16]: 0.78 h
Tmax [5, 16]: 0 h
Vss [5, 16]: 1.18 mL/g
F^oral ([5]; nude mice, PEG400/EtOH/Tween 80/D5W, p.o., 100 mg/kg): 0.53
AUC0~∞ [5, 17]: 39630 ng·h/mL
CL or CL/F [5, 17]: 2.52 mL/g/h
Cmax [5, 17]: 18930 ng/mL
MRT [5, 17]: 2.82 h
T1/2 [5, 17]: 4.26 h
Tmax [5, 17]: 0.5 h
time to highest plasma concentration ([5]; nude mice, i.p. 50 mg/kg): 10 min
time to highest plasma concentration ([5]; nude mice, oral gavage 100 mg/kg): 30 min
AUC0~∞ [6, 18]: 1960 ng·h/mL
CL or CL/F [6, 18]: 1.27 mL/g/h
Cmax [6, 18]: 4340 ng/mL
MRT [6, 18]: 2.76 h
T1/2 [6, 18]: 0.31 h
Tmax [6, 18]: 0 h
Vss [6, 18]: 3.52 mL/g
F^oral ([6]; CD-1 mice, PEG400/EtOH/Tween 80/D5W, p.o., 2.5 mg/kg): 0.43
AUC0~∞ [6, 19]: 850 ng·h/mL
CL or CL/F [6, 19]: 2.61 mL/g/h
Cmax [6, 19]: 550 ng/mL
MRT [6, 19]: 8.28 h
T1/2 [6, 19]: 10.73 h
Tmax [6, 19]: 0.08 h
F^oral ([6]; CD-1 mice, PEG400/EtOH/Tween 80/D5W, p.o., 5 mg/kg): 0.44
AUC0~∞ [6, 20]: 1730 ng·h/mL
CL or CL/F [6, 20]: 3.22 mL/g/h
Cmax [6, 20]: 990 ng/mL
MRT [6, 20]: 1.8 h
T1/2 [6, 20]: 2.97 h
Tmax [6, 20]: 0.5 h
tissue distribution ([6]; mice, i.v. 2.5 mg/kg and p.o. 2.5 mg/kg, levels stayed relatively high for at least 24 h): high levels of ML-970 in the liver, gallbladder, and small intestine
compound excreted in feces [7]: 1.14%
compound excreted in urine [7]: less than 0.5%
compound excreted in urine ([8]; 48 h after treatment): about 1%
parental compound excreted in feces ([8]; first 8 h): less than 0.1%
tissue concentrations between two doses [9]: no significant difference
GI50 (NCI60): 34 nM
cell lines killed in hollow fiber assay (six different cell lines): efficiently killing six different cell lines
hollow fiber assay total score (six different cell lines): 54 points
antitumor effects in xenograft models [10]: significant antitumor effects in all of the models
tumor growth [11]: inhibited tumor growth
weight loss (index for host toxicity) [11]: no weight loss
liver and bone marrow toxicity compared with other CC-1065 analogs [12]: decreased liver and bone marrow toxicity

— article PMC6690187 (Cancer chemotherapy and pharmacology, 2012)
